# Where a SMILES comes first, the peptide text is derived from it.
# Type: in vivo, mice
# Outline: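 Adult male C57BL/6J mice (20–25 g), single i.v. injection 10 mg/kg in 10% Solutol in saline; 5 mice per time point killed at 2, 5, 15, 30, 60 min, cardiac blood centrifuged for plasma. Plasma precipitated with ice-cold acetonitrile containing internal standard, supernatant diluted with water; C8 reversed-phase LC-MS/MS, positive-ion MRM m/z 578.1→217.1/245.0; calibration 0.5–500 ng/mL; non-compartmental analysis.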
# [1] = male, C57BL/6J, mouse, plasma, iv, 10 mg/kg
compound,measurement,setting,value
"O=C1N[C@H](Cc2c[nH]c3ccccc23)C(=O)N[C@@H](Cc2ccccc2)C(=O)N2CCC[C@@H]2C(=O)N[C@H]1Cc1ccccc1 [[D-Trp]CJ-15,208, cyclo[Phe-D-Pro-Phe-D-Trp]] (HELM PEPTIDE1{F.[dP].F.[dW]}$PEPTIDE1,PEPTIDE1,1:R1-4:R2$$$V2.0)",Time to almost complete elimination from plasma,"10 mg/kg i.v. to mice, LC-MS/MS",≤ 1 h
same,AUC0-t,"male C57BL/6J mice, 10 mg/kg i.v., plasma, LC-MS/MS, non-compartmental analysis, 5 mice per time point",19124.7 ng·min/mL
same,AUC(0-inf),[1],337 ng·h/mL
same,C0,[1],1130 ng/mL
same,Cmax,[1],1020 ng/mL
same,Vd,[1],10.1 L/kg
same,clearance,[1],494 mL/min/kg
same,half-life,[1],14.2 min
same,Decline of plasma concentration,"within 15 minutes after 10 mg/kg i.v. to mice, LC-MS/MS",over 50%

# — PMC4956519 (Journal of chromatography. B, Analytical technologies in …, 2016)
